Hits are enriched below; roughly 2.2% of the tested compounds scored in any of these assays.
ERp5 inh: ERp5 (human) disulfide isomerase inhibition | AID 651711 | 350,000 tested, 0.05% active | ERp5 insulin aggregation, absorbance 650 nm, 90 min | inhibition, % at 9.99 µM | Q15084;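 active means mean replicate inhibition above about 25%, with every replicate also reaching it, limit read from the data, passing the limit was not always enough; inconclusive means only one of those two criteria met; inactive means neither criterion met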
Target sequence (Q15084 whole entry, looked up): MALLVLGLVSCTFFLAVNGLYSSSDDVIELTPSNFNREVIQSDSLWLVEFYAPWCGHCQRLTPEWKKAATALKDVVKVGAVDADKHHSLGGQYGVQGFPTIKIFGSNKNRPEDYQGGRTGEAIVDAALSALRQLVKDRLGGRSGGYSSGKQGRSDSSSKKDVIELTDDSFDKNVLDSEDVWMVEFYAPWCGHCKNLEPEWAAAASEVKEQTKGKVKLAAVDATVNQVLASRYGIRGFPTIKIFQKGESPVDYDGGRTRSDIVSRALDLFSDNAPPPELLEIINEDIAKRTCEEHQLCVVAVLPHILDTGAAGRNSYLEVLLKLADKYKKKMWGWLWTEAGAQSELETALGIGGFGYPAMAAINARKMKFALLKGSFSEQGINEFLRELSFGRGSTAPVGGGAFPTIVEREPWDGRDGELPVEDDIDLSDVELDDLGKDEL
Ecoli rRNA inh: selective bacterial rRNA inhibition in E. coli; E. coli WT GFP vs humanized-ribosome RFP mutants, fluorescence, 24 h; hits give low values; DMSO median 0, no signal -100; GFP signal change (wild-type ribosome), % (concentration not given with the values); 350,000 tested, 1.6% active; AID 720706;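 active means significant combined selectivity score with lowered wild-type GFP, culture density cut under 30%, mutant RFP and density less affected; inactive means any of these conditions unmet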
PDI inh: PDI (human) enzyme inhibition; P07237; PDI insulin aggregation turbidity, A650, 90 min; inhibition, % at 10 µM; 350,000 tested, 0.052% active; AID 588391;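 active means mean inhibition across replicates of 30% or more, whatever share of single replicates reach that level; inconclusive means mean inhibition below 30% while every single replicate reaches 30%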
PvdQ inh: P. aeruginosa PvdQ acylase inhibition; purified PvdQ acylase, fluorescence plate reader; inhibition, % at 10 µM; 340,000 tested, 0.063% active; AID 488965; in the data active means inhibition above about 30%, passing the limit was not always enough; inconclusive means no clear call, values can overlap the other calls;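 further: 0% = vehicle neutral wells and 100% = reference inhibitor wells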
HIV Env fusion: HIV envelope-mediated fusion inhibition | HeLa-JRFL Env/CEM21 cell fusion, luciferase | inhibition, % at 12.3 µM | 360,000 tested, 1.1% active;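 active means mean replicate inhibition score of at least 50 and every replicate individually at or above 50; inconclusive means only one of the two criteria met; inactive means mean below 50 and not all replicates reaching 50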;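 further: 0% = plate neutral controls and 100% = maraviroc near 300 nM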
FN deposit inh: fibronectin deposition inhibition | AH1F fibroblasts, Alexa488-fibronectin deposition fluorescence, overnight | inhibition, % at 12.6 µM | 350,000 tested, 0.086% active | AID 743247;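 active means mean inhibition across replicates of 30% or more, regardless of how many single replicates reach that level; inconclusive means mean under 30% yet at least half of replicates reach 30%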;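 further: positive control wells lacked labelled fibronectin entirely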
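Assay system: AH1F fibroblasts assembling fluorescent fibronectin matrix; Amount: 10000 AH1F cells per well; Buffer or medium: DMEM, 2% serum; Probe or stimulus: Alexa488-fibronectin, 24 nM final in well; Doses: single compound dose, delivered by pin transfer; Incubation: 1 h adhesion, overnight exposure; Measured by: fluorescence 485/525 nm; Read-out: fibronectin deposition inhibition.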
* = called active by the depositor; ? = inconclusive; nt = no result given; [ ] = remark or other dose.

SMILES	ERp5 inh	Ecoli rRNA inh	PDI inh	PvdQ inh	HIV Env fusion	FN deposit inh
CCSC(=S)c1c(C)[nH]n(-c2ccccc2)c1=O	1	-43*	-3	-16	4	4
COc1ccc(NC(=O)N(C)C[C@H]2Oc3ncc(C#CC(C)C)cc3C(=O)N([C@@H](C)CO)C[C@H]2C)cc1	1	4	nt	nt	-4[16.7 µM]	-17
O=C(COc1cccc(Oc2ccccc2)c1)Nc1ccc(SC(F)F)cc1	nt	nt	-7	-9	-63	7
CC(=O)Nc1ccc(S(=O)(=O)N2CCN(C(=O)C(=O)c3cccc(C(F)(F)F)c3)CC2)cc1	0	-13*	nt	nt	5	4
O=C1C=CC2(O[C@H](c3ccccc3)[C@@H](c3ccccc3)O2)[C@H](Sc2ccccc2O)C1	1	-12	23	-7	-113	45*
C[C@H](O)C#Cc1cnc2c(c1)C(=O)N([C@H](C)CO)C[C@H](C)[C@H](CN(C)C(=O)CC1CC1)O2	2	-1	nt	nt	-24[16.7 µM]	-9
CCC(C(=O)Nc1nc(C)c(C(=O)OC)s1)c1ccccc1 (stereo unspecified)	5	8	-9	-1	7	-6
COc1ccc2nc(C)cc(N/N=C/c3ccc(F)cc3)c2c1	1	-52	5	-12	90*	2
Nc1[nH]c(C(=O)c2ccccc2)c(-c2ccccc2[N+](=O)[O-])c1C(=O)NCCc1c[nH]c2ccccc12	6	-38*	nt	nt	-8	6
CC(C)=C(c1ccc(Cl)cc1)c1c(N)ncnc1N	-13	-21*	-4	nt	nt	-7
C[C@H](CO)N1C[C@H](C)[C@@H](CN(C)Cc2ccc(C(F)(F)F)cc2)OCCCC[C@H](C)Oc2ccc(NS(=O)(=O)c3ccc(Cl)cc3)cc2C1=O	0	1	nt	nt	55*[16.7 µM]	-3
Fc1ccc(CN(Cc2ccccc2)C(c2cccs2)c2nnnn2C2CCCCC2)cc1 (stereo unspecified)	nt	nt	-4	-6	nt	nt
CC(C)c1c(C(=O)N/N=C/c2ccc3c(c2)OCO3)nnn1-c1nonc1N	2	-3	16	-8	-3	-8
CN(Cc1ccc(Cl)cc1)C(=O)c1ccc(S(=O)(=O)NCc2ccco2)cc1	0	5	9	-7	-9	13
Cc1sc2nc(C(C)C)nc(SCC(=O)N3CCN(C(=O)c4ccco4)CC3)c2c1C	nt	nt	3	12	62*	10
O=C1Nc2ccc(Br)cc2/C1=N\N=C\C1=C(N2CCOCC2)C(=C/c2ccccc2)/CC1	-12	3	9	-12	11	2
Cc1ccc(NC(=S)NCC(C)CSc2ccc(Cl)cc2)cc1 (stereo unspecified)	3	-27*	-1	-9	36	2
Cc1cc(C(=O)NC2CCCc3c2cnn3-c2ccc(C)c(C)c2)nc(C)n1 (stereo unspecified)	-3	-8	-6	-9	8	1
CCc1nc(N2CCCCC2)c2oc3ccccc3c2n1	nt	nt	-5	-8	69*	4
CCOC(=O)c1ccc(NC(=O)CNNC(=O)COc2ccccc2C)cc1	2	-29*	7	-8	-6	-12
C/C=C/c1ccc([C@H]2[C@H](CO)N(C(C)=O)C23CN(C(=O)c2ccncc2)C3)cc1	5	0	nt	nt	nt	nt
Cc1ccccc1-c1ccc2c(c1)[C@@H]1C[C@H](N(C)C(=O)c3ccco3)[C@H]([C@H](C)O)CN1CC2	11	-1	nt	nt	-9	4
Cc1cc(Cl)ccc1OC(C)C(=O)OCC(=O)c1ccc[nH]1 (stereo unspecified)	4	1	0	2	nt	4
O=C(Nc1cccc2cccnc12)c1ccccc1Br	2	-25*	1	12	-3	7
CC(C)c1nnc(NC(=O)C2CCN(C(=O)Nc3ccc(Cl)cc3)CC2)s1	0	-23*	-3	8	4	-2
SMILES	ERp5 inh	Ecoli rRNA inh	PDI inh	PvdQ inh	HIV Env fusion	FN deposit inh
C[C@@H]1CN([C@H](C)CO)C(=O)c2cc(NC(=O)c3ccncc3)ccc2O[C@@H]1CN(C)CC1CCCCC1	-2	0	nt	nt	2[16.7 µM]	0
Cc1ccc(SCC(=O)OCC(=O)NCc2cccs2)cc1C	7	-3	-18	-7	0	-2
S=c1[nH]nc(-c2ccncc2)n1/N=C/C=C/c1ccccc1	3	-23*	3	-12	9	3
Cc1sc2ncnc(N3CCC(C(=O)N(C)CC(=O)Nc4ccccc4Cl)CC3)c2c1C	1	-32	6	2	24	-1
O=Cc1c(OCc2ccccc2)ccc2ccccc12	-21	-37*	1	-6	-52	-2
CCCC#Cc1ccc2c(c1)O[C@@H](CN(C)Cc1cccnc1)[C@H](C)CN([C@@H](C)CO)S2(=O)=O	3	-38	nt	nt	32[16.7 µM]	-5
Cc1ccc(O)c(-c2cc(-c3cccc(Br)c3)n[nH]2)c1	0	-51	0	-9	-29	37*
CCNc1nc(NCC)nc(-n2nc(C)cc2C)n1	0	-42*	-4	-8	nt	nt
COc1ccccc1-c1ccc(SCc2ccc(F)cc2)nn1	2	-31*	5	-15	21	nt
Cc1ccc(S(=O)(=O)N2CCOCC2)cc1C(=O)OCC(=O)NCc1ccc2c(c1)OCO2	-13	3	1	-12	-5	-3
C[C@H]1CN([C@@H](C)CO)C(=O)c2cc(NC(=O)Cn3cnnn3)ccc2O[C@@H]1CN(C)S(=O)(=O)c1ccc(F)cc1	3	4	nt	nt	-17[16.7 µM]	-3
O=C(Nc1nccs1)[C@@H]1[C@@H](CO)[C@@H]2Cn3c(cccc3=O)[C@H]1N2C(=O)C1CCCCC1	-4	7	nt	nt	nt	nt
COc1ccc(C(=O)C(CN2CCCC2)c2ccccc2)cc1 (stereo unspecified)	nt	nt	2	-13	-41	-1
C[C@@H]1CN([C@H](C)CO)S(=O)(=O)c2ccc(C#Cc3ccccc3F)cc2O[C@H]1CN(C)CC1CCOCC1	nt	-11	nt	nt	20[16.7 µM]	nt
C[C@H](CO)N1C[C@H](C)[C@@H](CN(C)C(=O)[C@H](Cc2ccccc2)N(C)C)OCc2ccccc2-c2c(n(C)c3ccccc23)C1=O	-12	0	nt	nt	60*[16.7 µM]	3
CS/C(=N\S(=O)(=O)c1cccs1)Nc1cccc(Cl)c1C	4	-44*	2	-8	5	-6
C[C@H](CO)N1C[C@H](C)[C@@H](CN(C)Cc2ccc(-c3ccccc3)cc2)Oc2ncc(C#CCN(C)C)cc2C1=O	-1	1	nt	nt	13[16.7 µM]	nt

Compound activity as filed in PubChem.
